The test system of one test is NCI-H1299. Put plainly: Inhibitory activity against H1299 human lung carcinoma cell growth. Type of test: functional, cell-based.
The next test deals with HCT-116. Put plainly: Inhibitory activity against HCT116 human colon cell growth. Type of test: functional, cell-based.
The target in another test is Histone deacetylase. Description: Inhibitory activity against histone deacetylase (HDAC) enzyme obtained from H1299 human lung carcinoma cell lysates.
Test [1] concerns Mus musculus. Description: Compound was tested in vivo for efficacy in athymic mice bearing HCT116 subcutaneous tumor xenografts at a dose of 30 mg/kg and change in the body weight of the mouse was evaluated. Type of test: functional. Put shortly: (§1)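 Female outbred athymic nu/nu mice, ≈10⁶ HCT116 cells injected sc in right axillary region under anesthesia; treatment began when tumors ≈100 mm³ (day 13 post-implant), groups of eight balanced on tumor volume. Compound given iv as lactate salt in 10% DMSO/D5W, qd 5×/week for 15 doses. Individual body weights recorded once weekly; % change from start reported.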

Test [2] concerns Mus musculus. Description: Compound was tested in vivo for maximum tolerated dose (MTD) that resulted in no deaths when administered intravenously for five days. Type of test: functional. Put shortly: (§2)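 Athymic mice, four per group, dosed iv once daily for five consecutive days, up to a maximum of 200 mg/kg/day. Compound given as the lactate salt in 10% DMSO in 5% dextrose/water (final DMSO 10%). MTD taken as the highest dose that caused no deaths.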

For test [3], the system named is Mus musculus. Put plainly: Ratio of the change in tumor volume of treated animals to the change in tumor volume of control animals at a dose of 30 mg/kg. Type of test: functional. Put shortly:
(§3)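 HCT116 sc xenografts (≈10⁶ cells) in female athymic nude mice, eight per group, treated from ≈100 mm³ tumors with iv lactate salt in 10% DMSO/D5W qd 5×/week for 10 or 15 doses. Tumors measured weekly; % T/C = change in treated tumor volume over change in vehicle-control tumor volume; one-tailed Student's t-test.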

The subject of test [4] is Mus musculus. Description: Compound was tested in vivo for efficacy in athymic mice bearing HCT116 subcutaneous tumor xenografts at a dose of 20 mg/kg and change in the body weight of the mouse was evaluated. Type of test: functional. Put shortly: as §1
Test [5] relates to Mus musculus. Description: Ratio of the change in tumor volume of treated animals to the change in tumor volume of control animals at a dose of 20 mg/kg. Type of test: functional. In short, it runs like this:
as §3

The test system of test [6] is Mus musculus. Description: Compound was tested for efficacy in athymic mice bearing HCT116 subcutaneous tumor xenografts at a dose of 10 mg/kg and change in the body weight of the mouse was evaluated. Type of test: functional. Put shortly: as §1
The test system of test [7] is Mus musculus. Description: Compound was tested for maximum tolerated dose (MTD) that resulted in no deaths when administered intravenously for five days. Type of test: functional. Put shortly: as §2
The subject of test [8] is Mus musculus. Put plainly: Ratio of the change in tumor volume of treated animals to the change in tumor volume of control animals at a dose of 10 mg/kg. Type of test: functional. In short, it runs like this:
as §3

For test [9], the system named is Mus musculus. Description: Compound was tested for efficacy in athymic mice bearing HCT116 subcutaneous tumor xenografts at a dose of 75 mg/kg and change in the body weight of the mouse was evaluated. Type of test: functional.
The subject of test [10] is Mus musculus. Put plainly: Ratio of the change in tumor volume of treated animals to the change in tumor volume of control animals at a dose of 75 mg/kg. Type of test: functional. In short, it runs like this:
as §3

Test [11] has as its system Mus musculus. Description: Compound was tested in vivo for efficacy in athymic mice bearing HCT116 subcutaneous tumor xenografts at a dose of 40 mg/kg and change in the body weight of the mouse was evaluated. Type of test: functional. Put shortly: as §1
Test [12] concerns Mus musculus. Description: Ratio of the change in tumor volume of treated animals to the change in tumor volume of control animals at a dose of 40 mg/kg. Type of test: functional. Put shortly: as §3
For test [13], the system named is Mus musculus. Put plainly: Compound was tested for efficacy in athymic mice bearing HCT116 subcutaneous tumor xenografts at a dose of 100 mg/kg and change in the body weight of the mouse was evaluated. Type of test: functional. In short, it runs like this:
as §1

Test [14] deals with Mus musculus. Put plainly: Compound was tested in vivo for efficacy in athymic mice bearing HCT116 subcutaneous tumor xenografts at a dose of 100 mg/kg and change in the body weight of the mouse was evaluated. Type of test: functional. Particulars: route intravenous. Put shortly:
as §1

For test [15], the system named is Mus musculus. Put plainly: Compound was tested in vivo for efficacy in athymic mice bearing HCT116 subcutaneous tumor xenografts at a dose of 25 mg/kg and change in the body weight of the mouse was evaluated. Type of test: functional.
Test [16] relates to Mus musculus. Put plainly: Compound was tested in vivo for efficacy in athymic mice bearing HCT116 subcutaneous tumor xenografts at a dose of 50 mg/kg and change in the body weight of the mouse was evaluated. Particulars: route intravenous. Type of test: functional. Put shortly: as §1
For test [17], the system named is Mus musculus. Put plainly: Compound was tested in vivo for efficacy in A549 human lung carcinoma xenograft model at a dose of 10 mg/kg and change in the body weight of the mouse was evaluated. Type of test: functional. In short, it runs like this:
(§4)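 Female outbred athymic nu/nu mice, ≈10⁷ A549 cells injected sc in right axillary region; treatment began ≈20 days post-implant at tumors ≈100 mm³, eight mice per group balanced on tumor volume. Dosing iv as lactate salt in 10% DMSO/D5W, qd 5×/week for 15 doses. Body weights recorded once weekly; % change reported.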

Test [18] has as its system Mus musculus. Description: Compound was tested in vivo for efficacy in A549 human lung carcinoma xenograft model at a dose of 100 mg/kg and change in the body weight of the mouse was evaluated. Type of test: functional. Put shortly: as §4
(In general: Xenograft models place foreign cells or tissue in a host animal.)

The subject of test [19] is Mus musculus. Description: Compound was tested in vivo for efficacy in A549 human lung carcinoma xenograft model at a dose of 25 mg/kg and change in the body weight of the mouse was evaluated. Type of test: functional. Put shortly:
as §4

Test [20] concerns Mus musculus. Put plainly: Compound was tested in vivo for efficacy in A549 human lung carcinoma xenograft model at a dose of 50 mg/kg and change in the body weight of the mouse was evaluated. Type of test: functional. Put shortly: as §4
Test [21] concerns Mus musculus. Description: Compound was tested in vivo for efficacy in athymic mice bearing HCT116 subcutaneous tumor xenografts at a dose of 10 mg/kg and change in the body weight of the mouse was evaluated. Type of test: functional. The conditions noted are these: route intravenous. In short, it runs like this: as §1
Test [22] has as its system Mus musculus. Put plainly: Ratio of the change in tumor volume of treated animals to the change in tumor volume of control animals at a dose of 50 mg/kg (A549 human lung carcinoma xenograft study). Type of test: functional. In short, it runs like this: (§5)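 A549 sc xenografts (≈10⁷ cells) in female athymic nude mice, eight per group, dosed from ≈100 mm³ tumors (day 20) iv as lactate salt in 10% DMSO/D5W qd 5×/week for 15 doses. Weekly tumor measurement; % T/C = treated over vehicle-control change in tumor volume; one-tailed Student's t-test.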

For test [23], the system named is Mus musculus. Put plainly: Ratio of the change in tumor volume of treated animals to the change in tumor volume of control animals at a dose of 10 mg/kg (A549 human lung carcinoma xenograft study). Type of test: functional. In short, it runs like this:
as §5

Test [24] deals with Mus musculus. Put plainly: Ratio of the change in tumor volume of treated animals to the change in tumor volume of control animals at a dose of 100 mg/kg. Type of test: functional. Particulars: 100 mg/kg. Put shortly: as §3
Test [25] has as its system Mus musculus. Put plainly: Ratio of the change in tumor volume of treated animals to the change in tumor volume of control animals at a dose of 100 mg/kg (A549 human lung carcinoma xenograft study). Type of test: functional. Put shortly: as §5
Test [26] deals with Mus musculus. Description: Ratio of the change in tumor volume of treated animals to the change in tumor volume of control animals at a dose of 25 mg/kg. Type of test: functional. In short, it runs like this: as §3
The subject of test [27] is Mus musculus. Description: Ratio of the change in tumor volume of treated animals to the change in tumor volume of control animals at a dose of 25 mg/kg (A549 human lung carcinoma xenograft study). Type of test: functional. In short, it runs like this: as §5
The subject of test [28] is Mus musculus. Description: Ratio of the change in tumor volume of treated animals to the change in tumor volume of control animals at a dose of 50 mg/kg. Type of test: functional. In short, it runs like this: as §3

Several values for one entry are separate records, joined by “and”; a condition that tells them apart may be missing. Identical values can stand only once.

One may read the IC50 as the concentration at which inhibition is half-maximal. As a reminder, the MTD is the highest dose tested that stayed within the study's limit of toxicity. A higher MTD goes with better tolerability. A word on the T/C: it is the result in the treated group divided by that in the control group, in per cent. Turning to `O=C(/C=C/c1ccc(CNCCc2cnc3ccccc3c2)cc1)NO`, the half-maximal inhibitory concentration (IC50) in the test with NCI-H1299 turned out to be 500 nM; in the test with HCT-116, 40 nM; against Histone deacetylase, 67 nM. In addition, in the test with Mus musculus [1], the Body weight change is -5.4%. In the test on Mus musculus [2], this compound had a maximum tolerated dose (MTD) of 30 mg/kg. Moreover, the T/C with Mus musculus [3] is listed as 77%.

`O=C(/C=C/c1ccc(CNCCc2cn(CC3CC3)c3ccccc23)cc1)NO`: the figures for the half-inhibitory concentration (IC50) in the test on NCI-H1299, in the test with HCT-116 and on Histone deacetylase were 250 nM, 30 nM and 84 nM, respectively. For the same compound, the Body weight change in the test on Mus musculus [4] is -0.9%. Further, the MTD in the test on Mus musculus [2] worked out at 20 mg/kg. For the same compound, in the test on Mus musculus [5], the T/C turned out to be 81%.

With `O=C(/C=C/c1ccc(CNCCn2c3ccccc3c3ccccc32)cc1)NO`, the IC50 with NCI-H1299 came to 100 nM; in the test on HCT-116 it was 10 nM; against Histone deacetylase it was 66 nM. The Body weight change in the test on Mus musculus [6] is -3.7%. In the test on Mus musculus [7], this compound showed a maximum tolerated dose (MTD) of 10 mg/kg. In the test with Mus musculus [8], the T/C is 85%.

On to `Cn1cc(CCNCc2ccc(/C=C/C(=O)NO)cc2)c2ccccc21`, for which the values for the IC50 with NCI-H1299, with HCT-116 and on Histone deacetylase were 170 nM, 10 nM and 23 nM, respectively. Also, the Body weight change in the test on Mus musculus [9] is -3.2%. Further, the T/C in the test with Mus musculus [10] worked out at 15%. In addition, the maximum tolerated dose (MTD) in the test on Mus musculus [7] was 75 mg/kg.

Regarding `O=C(/C=C/c1ccc(CN(CCc2c[nH]c3ccccc23)C2CCOCC2)cc1)NO`, the results for the IC50 in the test with NCI-H1299, with HCT-116 and against Histone deacetylase were 40 nM, 6 nM and 10 nM, respectively. Moreover, in the test on Mus musculus [11], the Body weight change came out at 0.1%. The compound further came in with a maximum tolerated dose (MTD) in the test with Mus musculus [2] of 40 mg/kg. Moreover, the T/C in the test with Mus musculus [12] stood at 32%.

Turning to `O=C(/C=C/c1ccc(CN(CCO)CCc2c[nH]c3ccccc23)cc1)NO` [DACINOSTAT], the 50% inhibitory concentration (IC50) was found to be 150 nM in the test with NCI-H1299 and 10 nM in the test on HCT-116. In addition, the Body weight change was -0.9% with Mus musculus [13]; 1.4% with Mus musculus [14]; 0% in the test on Mus musculus [15]; 2.3% in the test on Mus musculus [16]; 1.3% with Mus musculus [17]; 0.4% in the test on Mus musculus [18]. For the same compound, the Body weight change in the test on Mus musculus [19] was -0.9%; in the test with Mus musculus [20] it was -0.4%; in the test on Mus musculus [21], 2.7%. Also, the T/C in the test with Mus musculus [22] was 15%; in the test on Mus musculus [8], 55%; in the test with Mus musculus [23], 32%; in the test with Mus musculus [24], 12% and 20%; in the test on Mus musculus [25] it was 7%; in the test with Mus musculus [26], 38%. Besides, the T/C turned out to be 20% in the test on Mus musculus [27] and 27% in the test on Mus musculus [28]. This compound displayed a maximum tolerated dose (MTD) in the test with Mus musculus [7] above 200 mg/kg.

These data come from ChEMBL document CHEMBL1145132, “N-hydroxy-3-phenyl-2-propenamides as novel inhibitors of human histone deacetylase with in vivo antitumor activity: discovery of (2E)-N-hydroxy-3-[4-[[(2-hydroxyethyl)[2-(1H-indol-3-yl)ethyl]amino]methyl]phenyl]-2-propenamide (NVP-LAQ824)” (J Med Chem, 2003).
